Assay outcomes from PubChem.
NPY Y1 blocker: NPY-Y1 receptor antagonists, primary screen, cell-based; Neuropeptide Y receptor type 1 (Homo sapiens), P25929; HEK293-CNG Y1 cells, membrane potential fluorescence; NPY at EC95, then isoproterenol; inhibition, % at 3.6 µM; 200,000 tested, 1% active; AID 1040, 2008;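 active means inhibition above the campaign mean inhibition of all tested compounds plus 3 SD, cut at about 20% in these data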;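 further: 0% = DMSO wells given NPY plus isoproterenol and 100% = isoproterenol alone without NPY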
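material = HEK293 cells with Y1 receptor plus CNG channel | also added = NPY 25 nM then isoproterenol 1 µM plus Ro 20-1724 25 µM | schedule = dye 3 h, compound 60 min room temperature, stimulation 45 min | measured by = membrane potential fluorescence | benchmarks = high control isoproterenol alone, low control NPY with isoproterenol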
NPY-Y2 antag: NPY-Y2 receptor antagonists, primary screen, cell-based. Neuropeptide Y receptor type 2 (Homo sapiens), P49146. NPY-Y2 expressing cells, antagonist mode. inhibition, % at 2.7 µM. 140,000 tested, 0.99% active. AID 793, 2007; in the data active means inhibition above about 17%;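 further: 0% = vehicle with agonist challenge and 100% = reference antagonist with challenge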
Target sequence (P49146 whole entry, looked up): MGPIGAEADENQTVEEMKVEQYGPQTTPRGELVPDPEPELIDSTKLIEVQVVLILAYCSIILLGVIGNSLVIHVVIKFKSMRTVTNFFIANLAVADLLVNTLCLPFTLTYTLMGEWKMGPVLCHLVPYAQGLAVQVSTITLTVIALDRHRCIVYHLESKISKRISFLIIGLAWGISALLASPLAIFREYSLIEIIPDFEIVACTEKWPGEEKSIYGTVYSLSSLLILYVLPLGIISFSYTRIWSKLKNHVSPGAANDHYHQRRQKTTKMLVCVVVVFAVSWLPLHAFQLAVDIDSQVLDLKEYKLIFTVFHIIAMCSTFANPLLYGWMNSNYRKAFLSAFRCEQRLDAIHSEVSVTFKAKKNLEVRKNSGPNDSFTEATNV
NPY2 pot ag: NPY-Y2 potentiators or agonists, primary screen, cell-based; 220,000 tested, 0.45% active; Neuropeptide Y receptor type 2 (Homo sapiens), P49146; activation, % at 3.6 µM; cells expressing NPY-Y2, potentiator/agonist read-out; AID 1359, 2008; in the data active means activation above about 27%;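 further: cells stimulated with NPY near EC25 plus isoproterenol at EC100; 0% = vehicle plus submaximal agonist and 100% = vehicle plus saturating agonist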
NPY1 pot ag: NPY-Y1 receptor potentiators or agonists, primary screen, cell-based; Neuropeptide Y receptor type 1 (Homo sapiens), P25929; NPY-Y1 expressing cells, potentiator/agonist activation; activation, % at 3.6 µM; 220,000 tested, 0.37% active; AID 1304, 2008; in the data active means activation above about 33%, passing the limit was not always enough;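 further: cells stimulated with NPY at EC10 then isoproterenol at EC100; 0% = low agonist plus stimulus and 100% = saturating agonist plus stimulus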
NPY1 antag ctr: NPY-Y1 receptor antagonists, selectivity check, counter-screen for NPY-Y2 antagonist project, cell-based; shares compounds with NPY-Y2 antag; cell-based NPY-Y1 antagonism counterscreen; inhibition, % at 3.6 µM; 710 tested, 19% active; AID 1256, 2008; in the data active means inhibition above about 20%;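 further: cells challenged with NPY then isoproterenol with cAMP sensed through a CNG channel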
NPY2 antag conf: NPY-Y2 receptor antagonists, retest of hits, confirmation, HEK293-CNG cells, membrane potential fluorescence, triplicate | shares compounds with NPY-Y2 antag | HEK293 NPY-Y2 CNG channel | inhibition, % at 2.8 µM | 710 tested, 32% active;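 active means mean inhibition of triplicate wells above the hit cutoff set in the primary screen, cut at about 17% in these data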;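 further: 0% = DMSO with NPY challenge and 100% = BIIE0246 high control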
* marks the source's active call; other numbers are inactive results; x = not tested or not shown. A selection: hits, their analogues and other compounds. The true share with any hit is near 1.8%.

SMILES | NPY Y1 blocker | NPY-Y2 antag | NPY2 pot ag | NPY1 pot ag | NPY1 antag ctr | NPY2 antag conf
COc1ccc(-c2cc(C(=O)N3CCCc4ccccc43)no2)cc1 | 6.2 | 4.9 | -9.6 | -13.9 | x | x
COCCCn1c(=N)c(C(=O)NCc2ccc3c(c2)OCO3)cc2c(=O)n3ccccc3nc21 | 16.7 | 20.0* | -9.3 | 6.7 | 14.4 | 8.5
N#Cc1c(N(CCO)CCO)nc(N)c2c(N)nc3c(c12)CC(=O)N3Cc1cccs1 | x | x | 2.5 | -6.3 | x | x
Cc1nn(C(C)(C)C)c(OC(=O)c2cccs2)c1Sc1ccccc1 | 13.4 | 26.5* | 7.0 | -18.1 | 11.0 | 6.2
COC(=O)c1c(C)oc2ccc(N(C(=O)c3ccncc3)S(=O)(=O)c3ccccc3)cc12 | -2.4 | 7.5 | 4.3 | -17.4 | x | x
CCN(CC)c1ccc(C(=O)OCC(=O)Nc2ccccc2-c2ccccc2)cc1 | 6.5 | 20.8* | -0.1 | -28.8 | 12.4 | 11.4
COc1ccc(C(C(=O)NC(C)(C)C)N(C(=O)CNC(=O)c2cccs2)c2ccc(NC(C)=O)cc2)cc1OC (stereo unspecified) | 2.2 | x | 3.2 | 0.0 | x | x
Cc1nc2ccccn2c1C(=O)OCC#N | -2.9 | x | -8.5 | -5.1 | x | x
CCNc1nc(SCC(=O)OC)nc(N(C)C)n1 | 5.4 | x | 6.0 | 0.6 | x | x
CN1C(=O)NC2(O)C(=O)c3ccccc3C12O (stereo unspecified) | 4.8 | 18.9* | -6.7 | -17.8 | -0.6 | 2.9
O=C(NC1CCCC1)C(c1ccsc1)N(CCc1ccccc1)C(=O)Cc1cccs1 (stereo unspecified) | 7.7 | 34.2* | 12.7 | 3.6 | 20.9* | 13.4
CC1(N(O)/C=C2\C=CC=CC2=O)CCCCC1=O (stereo unspecified) | x | x | -6.7 | -3.0 | x | x
Cc1cc(=O)c(C(=O)O)nn1-c1ccc(Cl)cc1 | x | x | -4.3 | 7.3 | x | x
Cc1nc(SCC(=O)NC(=O)NCCC(C)C)c2c(-c3cccs3)csc2n1 | -2.0 | 1.9 | 1.9 | -23.3 | x | x
O=C(/C=C/c1cccc2ccccc12)c1ccncc1 | -4.0 | 20.3* | 7.5 | -4.3 | 11.2 | 18.8*
CSc1cccc(NC(=O)Cc2ccccc2[N+](=O)[O-])c1 | -1.6 | x | -9.3 | 1.0 | x | x
COc1ccc(-c2csc(NC(=O)CCS(=O)(=O)c3ccccc3)n2)c(OC)c1 | x | x | 1.7 | 34.2 | x | x
CC(=O)Nc1ccccc1O | 2.5 | -0.1 | 4.9 | -0.3 | x | x
Cn1ncc(Cl)c1C(=O)Nc1cccc(Cl)c1 | 1.2 | 1.4 | 3.5 | -11.4 | x | x
CCCCN1C2=NCCCN2c2cc(C)c(C)cc21 | 13.0 | 21.7* | -5.6 | -13.1 | 10.8 | 5.8
c1ccc(CSc2nnc(-c3cccs3)n2Cc2ccco2)cc1 | 14.9 | 18.8* | 8.2 | 6.4 | 10.9 | 9.8
Cc1ccccc1/C=C/c1nc2ccccc2c(=O)n1CCc1ccccc1 | 2.2 | 22.6* | 4.6 | -9.8 | 18.1 | 29.0*
CCOc1ccc2nc(NC(=O)CS(=O)(=O)c3ccccc3)sc2c1 | 0.0 | 1.4 | -22.7 | -24.4 | x | x
CC1CCCC(NC(=O)COC(=O)CSc2ccc3ccccc3c2)C1C (stereo unspecified) | 16.8 | 18.8* | -18.4 | -44.4 | 28.1* | 21.6*
Cc1ccc(OCc2ccc(C(=O)NN)o2)c([N+](=O)[O-])c1 | x | x | -8.2 | 17.2 | x | x
O=C(CNS(=O)(=O)c1ccccc1)Nc1cccc([N+](=O)[O-])c1 | 1.9 | x | -10.5 | 1.5 | x | x
CN(C)c1ccc(NC(=O)c2ccc([N+](=O)[O-])cc2Cl)cc1 | -1.4 | 0.9 | 1.6 | 4.3 | x | x
COc1ccccc1NC(=O)c1ccc(COc2ccc3c(c2)CCC3)cc1 | 3.7 | 22.5* | 3.3 | -8.4 | 4.1 | 16.0
O=C(CSc1nnc(SCc2ccccc2)s1)N/N=C/c1c(Cl)cccc1Cl | 1.6 | 25.9* | -11.5 | -19.6 | 13.4 | 15.7
c1ccc(-c2ccccc2OCCCN2CCCC2)cc1 | 16.8 | 6.2 | 1.3 | -0.9 | x | x
